Source: ChEMBL document CHEMBL1152475, “Investigation of the antioxidant properties of some new 4-hydroxycoumarin derivatives” (Eur J Med Chem, 2009)
Activity calls are given as the source filed them. The calls are words filed in the database; no cut-off is given here.

Experiments:
[1] = Antioxidant activity assessed as luminol-dependent chemiluminescence at 100 uM relative to control; type: functional
In short: (§1)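 Chemiluminescence run in 1 ml PBS with 0.1 mM luminol and 0.06 mM NaOCl to generate ClO⁻. Compound at several concentrations up to 10^-4 mol/L, or buffer for controls. CL recorded every 50 ms after NaOCl addition in flash mode. Scavenger index (CL-SI) expressed relative to the buffer control, set at 100%.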

[2] = Antioxidant activity assessed as luminol-dependent chemiluminescence at 1 uM; type: functional; in short: as §1
HUVEC = experiment: Cytoprotective activity against linoleic acid hydroperoxide-induced toxicity in HUVEC cells after 3 hrs; type: functional, cell-based; settings: Homo sapiens
[3] = Antioxidant activity assessed as decrease in luminol-dependent chemiluminescence's scavenger index; type: functional; in short: as §1
HL-60 = experiment: Cytotoxicity against human HL60 cells; type: functional, cell-based
EJ = experiment: Cytotoxicity against human EJ cells; type: functional, cell-based

| Structure (SMILES) | Activity [1] | Activity [3] | further results |
| --- | --- | --- | --- |
| CCOC(=O)C(C(C)=O)C(c1ccc(C(=O)O)cc1)c1c(O)c2ccccc2oc1=O (stereo not given) | Active | – | – |
| CCOC(=O)C(C(C)=O)C(c1ccc(O)cc1)c1c(O)c2ccccc2oc1=O (stereo not given) | Active | – | Activity [2]: Active |
| O=c1ccc2cc(O)c(O)cc2o1 | – | – | Activity (HUVEC): Active |
| CCOC(=O)C(C(C)=O)C(c1cccc([N+](=O)[O-])c1)c1c(O)c2ccccc2oc1=O (stereo not given) | 7% | Dose-dependent effect | Activity (HL-60): Active; Activity (EJ): Active |
| CCOC(=O)C(C(C)=O)C(c1cc(OC)c(OC)c(OC)c1)c1c(O)c2ccccc2oc1=O (stereo not given) | Active | Dose-dependent effect | – |
